Experimental findings from ChEMBL document CHEMBL1131242, “6beta-Acetoxynortropane: a potent muscarinic agonist with apparent selectivity toward M2-receptors” (J Med Chem, 1998) are described below.

The target of assay [1] is T1, Muscarinic acetylcholine receptor M1 (Rattus norvegicus) (UniProt P08482).
T1 sequence (whole entry): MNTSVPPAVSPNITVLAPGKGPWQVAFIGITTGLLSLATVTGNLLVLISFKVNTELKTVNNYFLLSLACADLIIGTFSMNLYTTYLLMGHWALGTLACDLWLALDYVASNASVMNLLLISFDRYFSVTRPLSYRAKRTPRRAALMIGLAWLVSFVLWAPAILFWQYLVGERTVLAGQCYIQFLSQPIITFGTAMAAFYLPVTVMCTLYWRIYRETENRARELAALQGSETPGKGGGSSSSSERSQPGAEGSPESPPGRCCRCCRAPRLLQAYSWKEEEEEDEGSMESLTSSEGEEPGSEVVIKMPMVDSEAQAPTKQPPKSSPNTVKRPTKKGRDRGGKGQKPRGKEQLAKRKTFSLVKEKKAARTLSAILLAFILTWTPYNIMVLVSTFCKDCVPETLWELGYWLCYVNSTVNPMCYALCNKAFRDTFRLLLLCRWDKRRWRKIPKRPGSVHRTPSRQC
The assay can be described thus: Percentage inhibition of binding of [3H]quinuclidinyl benzilate to muscarinic acetylcholine receptor M1 in rat cerebral cortical membranes. Format: cell membranes. More on the design: concentration or dose not given beside the values. The note with it: Membrane, concentration not given here. In outline:
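Rat cerebral cortex membranes were homogenised in 50 mM Tris-HCl pH 7.4 and diluted in HEPES binding buffer. They were incubated with 0.2 nM [3H]quinuclidinyl benzilate in 20 mM HEPES pH 7.4 with 10 mM MgCl2 and 100 mM NaCl for 30 min at 37 °C, in triplicate. Nonspecific binding used 1 µM atropine. Filtration was followed by scintillation counting.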

The target of assay [2] is T2, Neuronal acetylcholine receptor; alpha4/beta2 (Rattus norvegicus) (UniProt P09483+P12390). The assay can be described thus: Inhibition of binding of [3H]nicotine to Nicotinic acetylcholine receptor alpha4-beta2 in rat cerebral cortical membranes at 100 uM concentration. In kind it is cell membranes. The note with it: Membrane. Summed up:
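[3H]nicotine (0.2 nM) binding to rat cortical membranes, with 200 µM diisopropyl fluorophosphate, 120 min at 0–4 °C, triplicate. Nonspecific binding with 1 µM nicotine. Percent inhibition at 100 µM test agent; mean ± SEM, n = 4.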

In assay [3] the target is T2, Neuronal acetylcholine receptor; alpha4/beta2 (Rattus norvegicus). The assay can be described thus: (§1) The compound was evaluated for percentage inhibition of binding of [3H]- nicotine to Nicotinic acetylcholine receptor alpha4-beta2 in Rat Cerebral Cortical Membranes. In kind it is protein-complex assay. More on the design: concentration or dose not given beside the values. The note with it: concentration not given here. Summed up: (§2)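 Rat cerebral cortex membranes with 0.2 nM [3H]nicotine in HEPES binding buffer pH 7.4 containing 200 µM diisopropyl fluorophosphate. Incubation was 120 min at 0–4 °C, in triplicate. Nonspecific binding used 1 µM nicotine. Samples were filtered through polyethylenimine-soaked GF/B filters and counted.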

Assay [4] deals with T3, Muscarinic acetylcholine receptor M3 (Homo sapiens, UniProt P20309). The assay can be described thus: Inhibition of binding of [3H]quinuclidinyl benzilate to human Muscarinic acetylcholine receptor M3 in membranes of transfected CHO cells at 100 uM concentration. The note with it: Membrane.
Target sequence in this assay (P20309 whole entry, looked up): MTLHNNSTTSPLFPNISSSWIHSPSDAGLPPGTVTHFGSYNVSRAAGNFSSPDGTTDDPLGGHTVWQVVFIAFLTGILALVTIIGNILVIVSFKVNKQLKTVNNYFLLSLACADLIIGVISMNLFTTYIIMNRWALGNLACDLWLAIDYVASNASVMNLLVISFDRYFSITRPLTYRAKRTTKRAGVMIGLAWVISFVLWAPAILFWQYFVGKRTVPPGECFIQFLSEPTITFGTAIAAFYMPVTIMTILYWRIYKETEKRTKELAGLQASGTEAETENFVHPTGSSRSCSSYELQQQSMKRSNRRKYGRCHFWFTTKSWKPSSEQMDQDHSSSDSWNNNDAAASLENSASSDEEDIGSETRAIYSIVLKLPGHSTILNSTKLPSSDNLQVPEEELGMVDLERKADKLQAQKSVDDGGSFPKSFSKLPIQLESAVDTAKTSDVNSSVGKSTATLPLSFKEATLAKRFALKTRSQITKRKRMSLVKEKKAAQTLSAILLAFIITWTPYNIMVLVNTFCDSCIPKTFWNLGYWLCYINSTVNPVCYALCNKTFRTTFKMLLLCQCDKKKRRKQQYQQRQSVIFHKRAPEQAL
In assay [5] the target is T4, Muscarinic acetylcholine receptor M1 (Homo sapiens) (UniProt P11229).
T4 sequence (whole entry): T1 sequence (whole entry) with V5A, S254T, S309P, K320R, G337A, V413I
The assay can be described thus: Percentage inhibition of binding of [3H]quinuclidinyl benzilate to muscarinic receptors in membranes of CHO cells transfected with Muscarinic acetylcholine receptor M1. Format: cell membranes. The note with it: concentration not given here. Summed up: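 Membranes from CHO cells expressing human M1–M4 receptors in 25 mM sodium phosphate pH 7.4 with 5 mM MgCl2, 30 min at 37 °C, triplicate. [3H]quinuclidinyl benzilate was 0.2 nM for M1 and M3 and 0.1 nM for M2 and M4. Nonspecific binding used 10 µM atropine for M1 and 1 µM for the others.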

The target in assay [6] is T3, Muscarinic acetylcholine receptor M3. The assay can be described thus: Percentage inhibition of binding of [3H]quinuclidinyl benzilate to muscarinic receptors in membranes of CHO cells transfected with Muscarinic acetylcholine receptor M3. In kind it is cell membranes. The note with it: concentration not given here.
Target sequence in this assay (P20309 whole entry, looked up): as above
In assay [7] the target is Muscarinic acetylcholine receptor M4 (Homo sapiens) (UniProt P08173). The assay can be described thus: Inhibitory activity against [3H]-cyclic AMP accumulation in CHO transfected cells mediated by Muscarinic acetylcholine receptor M4.
Assay [8] concerns the target Muscarinic acetylcholine receptor M2 (Homo sapiens) (UniProt P08172). The assay can be described thus: Inhibition of binding of 0.1 nM [3H]quinuclidinyl benzilate to Muscarinic acetylcholine receptor M2 in membranes of transfected CHO cells in the presence of 10 uM GTP.
Assay [9] deals with T3, Muscarinic acetylcholine receptor M3. The assay can be described thus: Inhibitory activity against stimulation of [3H]inositol monophosphate accumulation in [3H]inositol-labelled CHO transfected cells mediated by Muscarinic acetylcholine receptor M3.
Target sequence in this assay (P20309 whole entry, looked up): as above
The target of assay [10] is T5, Muscarinic acetylcholine receptor M2 (Homo sapiens, UniProt P08172).
T5 sequence (P08172 whole entry): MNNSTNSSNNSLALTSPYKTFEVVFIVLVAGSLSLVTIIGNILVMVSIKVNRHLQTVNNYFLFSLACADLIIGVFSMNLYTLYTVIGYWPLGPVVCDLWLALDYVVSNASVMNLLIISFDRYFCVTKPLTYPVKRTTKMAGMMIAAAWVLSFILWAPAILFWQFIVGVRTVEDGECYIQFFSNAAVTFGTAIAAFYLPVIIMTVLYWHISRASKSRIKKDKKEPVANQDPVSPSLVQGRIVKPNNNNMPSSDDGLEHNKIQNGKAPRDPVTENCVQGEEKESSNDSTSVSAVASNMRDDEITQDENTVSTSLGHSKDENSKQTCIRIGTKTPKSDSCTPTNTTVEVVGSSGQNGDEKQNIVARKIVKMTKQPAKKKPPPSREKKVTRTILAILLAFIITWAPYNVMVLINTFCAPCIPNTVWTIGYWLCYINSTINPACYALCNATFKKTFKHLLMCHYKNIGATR
The assay can be described thus: Inhibition of binding of [3H]quinuclidinyl benzilate to muscarinic receptors in membranes of CHO cells transfected with Muscarinic acetylcholine receptor M2. In kind it is cell membranes.

The target of assay [11] is Muscarinic acetylcholine receptor M4 (Homo sapiens) (UniProt P08173). The assay can be described thus: Inhibition of binding of [3H]quinuclidinyl benzilate to Muscarinic acetylcholine receptor M4 in membranes of transfected CHO cells.
Assay [12] has as its target T5, Muscarinic acetylcholine receptor M2. The assay can be described thus: Inhibitory activity against [3H]quinuclidinyl Benzilate binding to Muscarinic acetylcholine receptor M2 in the presence of GTP. Summed up: (§3)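 Membranes from CHO cells expressing human M2 receptor. Competition against 0.1 nM [3H]quinuclidinyl benzilate in 25 mM sodium phosphate pH 7.4, 5 mM MgCl2, without or with 10 μM GTP; 30 min at 37 °C, triplicate. Nonspecific binding with 1 μM atropine. Filtration, scintillation counting.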

The target of assay [13] is T6, Muscarinic acetylcholine receptor M4 (Homo sapiens, UniProt P08173).
T6 sequence (P08173 whole entry): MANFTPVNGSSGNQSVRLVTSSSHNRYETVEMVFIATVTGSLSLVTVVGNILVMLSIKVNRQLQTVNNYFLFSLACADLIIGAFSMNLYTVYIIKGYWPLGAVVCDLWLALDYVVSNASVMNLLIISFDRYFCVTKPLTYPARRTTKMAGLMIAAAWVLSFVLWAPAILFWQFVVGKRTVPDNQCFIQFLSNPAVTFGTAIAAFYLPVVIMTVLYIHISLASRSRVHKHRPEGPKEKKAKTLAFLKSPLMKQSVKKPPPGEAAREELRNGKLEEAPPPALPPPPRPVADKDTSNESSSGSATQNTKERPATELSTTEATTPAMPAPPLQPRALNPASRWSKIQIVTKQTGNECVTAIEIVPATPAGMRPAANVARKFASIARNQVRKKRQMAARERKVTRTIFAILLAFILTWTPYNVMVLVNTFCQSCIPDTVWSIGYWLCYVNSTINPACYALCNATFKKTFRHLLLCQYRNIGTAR
The assay can be described thus: Inhibition of binding of [3H]quinuclidinyl benzilate to muscarinic receptors in membranes of CHO cells transfected with Muscarinic acetylcholine receptor M4. Format: cell membranes.

The target in assay [14] is T5, Muscarinic acetylcholine receptor M2. The assay can be described thus: Inhibitory activity against [3H]quinuclidinyl Benzilate binding to Muscarinic acetylcholine receptor M2 in the absence of GTP. In outline:
as §3

In assay [15] the target is Muscarinic acetylcholine receptor M2 (Homo sapiens) (UniProt P08172). The assay can be described thus: Inhibition of binding of [3H]quinuclidinyl benzilate to Muscarinic acetylcholine receptor M2 in membranes of transfected CHO cells.
The target is the same in assay [16]. The assay can be described thus: Inhibition of binding of 0.1 nM [3H]quinuclidinyl benzilate to Muscarinic acetylcholine receptor M2 in membranes of transfected CHO cells in the absence of GTP.
The target of assay [17] is Muscarinic acetylcholine receptor M1 (Homo sapiens) (UniProt P11229). The assay can be described thus: Inhibitory activity against stimulation of [3H]inositol monophosphate accumulation in [3H]inositol-labelled CHO transfected cells mediated by Muscarinic acetylcholine receptor M1.
Target sequence in this assay (P11229 whole entry, looked up): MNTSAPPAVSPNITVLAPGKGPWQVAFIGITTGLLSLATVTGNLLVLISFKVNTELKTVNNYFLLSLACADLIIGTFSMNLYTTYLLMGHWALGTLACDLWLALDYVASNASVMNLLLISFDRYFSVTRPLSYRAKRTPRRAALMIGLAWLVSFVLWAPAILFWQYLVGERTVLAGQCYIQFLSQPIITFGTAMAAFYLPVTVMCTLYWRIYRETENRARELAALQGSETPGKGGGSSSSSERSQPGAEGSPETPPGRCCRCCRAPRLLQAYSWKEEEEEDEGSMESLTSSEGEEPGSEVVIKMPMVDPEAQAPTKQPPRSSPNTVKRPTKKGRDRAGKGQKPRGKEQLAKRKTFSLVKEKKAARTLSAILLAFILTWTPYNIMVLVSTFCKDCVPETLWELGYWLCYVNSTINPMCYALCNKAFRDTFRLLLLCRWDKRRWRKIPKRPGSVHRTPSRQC
In assay [18] the target is T7, Neuronal acetylcholine receptor; alpha4/beta2 (Rattus norvegicus, UniProt P09483+P12390). The assay can be described thus: Inhibition of binding of [3H]nicotine to Nicotinic acetylcholine receptor alpha4-beta2 in rat cerebral cortical membranes. Format: cell membranes, Membrane. Summed up:
as §2

Assay [19] has as its target T7, Neuronal acetylcholine receptor; alpha4/beta2. The assay is described as §1. In kind it is protein-complex assay. In outline:
as §2

For assay [20], the target named is T8, Muscarinic acetylcholine receptor M1 (Rattus norvegicus, UniProt P08482).
T8 sequence (P08482 whole entry): T1 sequence (whole entry)
The assay can be described thus: Inhibition of binding of [3H]oxotremorine M to Muscarinic acetylcholine receptor M1 in rat cerebral cortical membranes. Format: cell membranes, Membrane. Summed up: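 Agonist radioligand assay: rat cortical membranes with 2 nM [3H]oxotremorine M in 25 mM sodium phosphate pH 7.4 with 5 mM MgCl2, 2 h at 25 °C, in triplicate. Nonspecific binding used 5 µM atropine. Filtration followed by scintillation counting.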

The target of assay [21] is T3, Muscarinic acetylcholine receptor M3. The assay can be described thus: Inhibition of binding of [3H]quinuclidinyl benzilate to muscarinic receptors in membranes of CHO cells transfected with Muscarinic acetylcholine receptor M3. In kind it is cell membranes.
Target sequence in this assay (P20309 whole entry): as the sequence (P20309 whole entry, looked up) above
Assay [22] addresses T8, Muscarinic acetylcholine receptor M1. The assay can be described thus: Affinity versus [3H]oxotremorine M (agonist) binding to Muscarinic acetylcholine receptor M1 in Rat Cerebral Cortical Membranes, (Kd=[…]).
Assay [23] concerns the target Muscarinic acetylcholine receptor M1 (Homo sapiens) (UniProt P11229). The assay can be described thus: Inhibition of binding of [3H]quinuclidinyl benzilate to human Muscarinic acetylcholine receptor M1 in membranes of transfected CHO cells at 300 uM concentration. The note with it: Membrane.
Target sequence in this assay (P11229 whole entry, looked up): as the sequence (P11229 whole entry, looked up) above

Where a chain is given by its changes, count along the chain named.

T7 sequence (P09483 whole entry): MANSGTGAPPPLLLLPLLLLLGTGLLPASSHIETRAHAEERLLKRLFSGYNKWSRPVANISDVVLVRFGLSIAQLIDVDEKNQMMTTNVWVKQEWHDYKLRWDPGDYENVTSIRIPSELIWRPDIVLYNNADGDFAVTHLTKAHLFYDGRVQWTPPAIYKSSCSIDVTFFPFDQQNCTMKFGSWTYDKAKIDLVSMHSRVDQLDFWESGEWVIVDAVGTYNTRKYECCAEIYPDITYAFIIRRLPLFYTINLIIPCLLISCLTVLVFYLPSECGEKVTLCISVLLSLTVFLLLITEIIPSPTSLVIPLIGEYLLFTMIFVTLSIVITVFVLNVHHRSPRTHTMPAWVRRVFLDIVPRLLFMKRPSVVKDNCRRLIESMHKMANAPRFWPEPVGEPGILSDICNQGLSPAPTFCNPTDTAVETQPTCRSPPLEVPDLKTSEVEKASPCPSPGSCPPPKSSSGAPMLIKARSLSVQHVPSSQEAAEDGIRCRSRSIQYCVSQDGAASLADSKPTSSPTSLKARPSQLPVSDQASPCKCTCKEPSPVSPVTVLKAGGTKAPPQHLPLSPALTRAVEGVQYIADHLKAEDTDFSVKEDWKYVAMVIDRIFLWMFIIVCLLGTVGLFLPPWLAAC
T7 sequence (P12390 whole entry): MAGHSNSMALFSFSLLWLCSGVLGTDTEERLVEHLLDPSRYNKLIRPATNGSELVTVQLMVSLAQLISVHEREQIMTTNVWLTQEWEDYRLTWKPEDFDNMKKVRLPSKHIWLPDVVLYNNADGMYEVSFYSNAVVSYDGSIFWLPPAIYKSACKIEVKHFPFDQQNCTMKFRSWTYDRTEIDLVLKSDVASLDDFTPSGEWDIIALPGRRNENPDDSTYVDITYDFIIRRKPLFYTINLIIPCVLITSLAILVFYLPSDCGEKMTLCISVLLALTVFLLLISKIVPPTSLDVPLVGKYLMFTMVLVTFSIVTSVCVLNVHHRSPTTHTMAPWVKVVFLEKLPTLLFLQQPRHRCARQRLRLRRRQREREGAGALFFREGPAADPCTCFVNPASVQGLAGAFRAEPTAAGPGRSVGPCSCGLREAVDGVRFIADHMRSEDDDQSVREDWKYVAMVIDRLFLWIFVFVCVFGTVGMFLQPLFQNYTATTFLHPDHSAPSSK

For `CC(=O)O[C@H]1CCC2NC1C[C@@H]2S(=O)(=O)c1ccccc1` (stereo partly drawn), the inhibition in assay [1] came to 0%; in assay [2], 16%; in assay [3] it was 16%.

As to `CC(=O)OC1CC2CC(=O)CC1N2C` (stereo not drawn), the inhibition came to 0% in [1], 5% in [2] and 5% in [3].

As for `CCSC1CCC2NC1CC2C(=O)OC` (stereo not drawn), the values for the inhibition in assay [1], in assay [2] and in assay [3] were 7%, 50% and 50%, respectively.

Consider `COC(=O)[C@H]1CC2NC1CC[C@H]2OC(C)=O` (stereo partly drawn), for which the figures for the inhibition in assay [1], in [2] and in [3] were 1%, 19% and 19%, respectively.

`CC(=O)OC1CC2CC(=O)CC1N2` (stereo not drawn): the values for the inhibition in assay [1], in assay [2] and in assay [3] were 11%, 13% and 13%, respectively.

On to `COC(=O)C1C(O)CC2CCC1N2C` (stereo not drawn), for which the inhibition in assay [1] was 27%; in assay [4], 28%; in assay [2] it was 11%; in assay [5], 13%; in assay [6] it was 19%; in [3] it was 11%.

`CC(=O)O[C@@H]1CCC2NC1C[C@@H]2S(=O)(=O)c1ccccc1` (stereo partly drawn): the inhibition turned out to be 6% in [1], 10% in [2] and 10% in assay [3].

In the case of `COC(=O)C1CC2NC1CCC21SCCS1` (stereo not drawn), the values for the inhibition in assay [1], in assay [2] and in [3] were 3%, 36% and 36%, respectively.

For the compound `CC(=O)OC(C)C[N+](C)(C)C` (stereo not drawn) [METHACHOLINE], the IC50 in assay [7] was found to be 0.7 µM; in assay [8], 5.2 µM; in [12], 5.2 µM; in [14] it was 0.38 µM; in assay [16], 0.38 µM. Besides, the EC50 amounted to 0.12 µM in assay [9] and 0.4 µM in assay [17]. The inhibition in [5] amounted to 8%; in assay [6], 34%. For the same compound, the inhibition constant Ki was 0.059 µM in assay [10], 1.6 µM in assay [11], 1.6 µM in [13] and 0.059 µM in assay [15].

For `COC(=O)[C@H]1CC2NC1CC[C@H]2O` (stereo partly drawn), the Ki in assay [18] and in assay [19] was 64 µM in each case.

As to `COC(=O)C1CC2NC1CCC2=O` (stereo not drawn), the inhibition in assay [1] worked out at 0%; in assay [2], 15%; in assay [3], 15%.

Turning to `COC(=O)[C@H]1CC2NC1CC[C@@H]2OC(C)=O` (stereo partly drawn), the inhibition in assay [1] was determined as 1%; in assay [2], 13%; in assay [3], 13%.

Regarding `CC(=O)O[C@H]1CCC2CCC1N2` (stereo partly drawn), the Ki in assay [18] and in assay [19] was 32 µM each time.

For the compound `CC(=O)O[C@@H]1CCC2CCC1N2` (stereo partly drawn), the Ki in assay [18] and in assay [19] was 24 µM throughout.

`COC(=O)C1CC2CCCC1N2` (stereo not drawn): the Ki stood at 0.15 µM in assay [18]; 0.26 µM in assay [20]; 0.48 µM in assay [10]; 0.15 µM in assay [19]; 7.9 µM in assay [11]; 18 µM in assay [21]. The Ki in assay [13] turned out to be 7.9 µM; in assay [22], 0.26 µM; in assay [15], 0.48 µM. Besides, the inhibition in assay [5] and in assay [23] was 24% throughout.
